Screens deposited in PubChem by Johns Hopkins Ion Channel Center.
A selection: hits, their analogues and other compounds. The true share with any hit is near 3.5%.
RGS4 inh – inhibitors of human RGS4 | P49798 | AID 463165 | HEK293 M3R/RGS4 inducible, Fluo-4 calcium flux; active compounds read high; triggered by carbachol at its EC20 | B-score at 10 µM | hit rate 0.45% among 310,000;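 active means B-score, a plate-corrected calcium signal, over three deviations above library mean, with baseline fluorescence within five deviations of library mean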;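 further: RGS4 expression induced by doxycycline in cells with stable M3 receptor; B-score is computed from the integrated fluorescence ratio over baseline after carbachol; higher B-score means a larger calcium signal and so more RGS4 inhibition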
Target sequence (P49798 whole entry, looked up): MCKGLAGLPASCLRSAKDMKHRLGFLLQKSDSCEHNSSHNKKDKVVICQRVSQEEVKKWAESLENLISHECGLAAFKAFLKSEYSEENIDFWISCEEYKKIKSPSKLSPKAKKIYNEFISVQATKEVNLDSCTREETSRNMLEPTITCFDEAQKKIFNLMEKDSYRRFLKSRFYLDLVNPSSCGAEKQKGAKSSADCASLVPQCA
MrgX1 allo act – human MrgX1 positive allosteric modulation, primary screen. Q96LB2. MrgX1-HEK293, Fluo-4 calcium flux, FDSS; active compounds read high. B-score at 10 µM. hit rate 0.63% among 310,000. AID 588675;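 active means plate-corrected calcium response at least 3 library SD above typical, normal starting fluorescence, not activating the receptor alone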;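 further: compound read alongside a low EC10 to EC30 dose of BAM8-22 agonist; peak minus trough fluorescence over baseline measured at the second addition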
Target sequence (Q96LB2 whole entry, looked up): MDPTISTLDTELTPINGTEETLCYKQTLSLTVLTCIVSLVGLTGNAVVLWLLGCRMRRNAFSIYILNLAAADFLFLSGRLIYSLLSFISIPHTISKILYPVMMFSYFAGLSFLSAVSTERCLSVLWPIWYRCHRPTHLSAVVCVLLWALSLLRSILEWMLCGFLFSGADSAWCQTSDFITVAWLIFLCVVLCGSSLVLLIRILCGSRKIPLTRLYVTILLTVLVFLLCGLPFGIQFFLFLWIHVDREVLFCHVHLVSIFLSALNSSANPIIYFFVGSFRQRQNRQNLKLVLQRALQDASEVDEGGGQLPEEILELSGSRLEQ
RGS4 act – potentiators or activators of RGS4. HEK293 M3R/inducible RGS4, carbachol calcium flux Fluo4; active compounds read low. B-score at 10 µM. hit rate 0.92% among 310,000. AID 463111;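 active means B-score of the integrated calcium signal more than 4 SD below the library mean, with starting fluorescence not abnormally high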;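 further: negative B-score means reduced calcium response which marks RGS4 activation or potentiation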
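Detection: kinetic calcium fluorescence imaging with Fluo4-AM dye, 2 µM / Material: HEK293 cells with stable M3R and inducible RGS4 / Schedule: recording 10 s baseline at 1 Hz, 100 s post-agonist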
MrgX1 ag – human MrgX1 receptor agonism, primary screen; B-score at 10 µM; AID 588627; MrgX1-HEK293 cells, Fluo-4 calcium fluorescence, agonist mode; active compounds read high; hit rate 0.44% among 310,000; Q96LB2;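 active means calcium response B-score plate-corrected fluorescence ratio at least 3 library SD, with starting fluorescence B-score inside 5 SD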
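Assay system: stable human MrgX1 HEK293 cell line. Quantity: 15,000 cells per well. Schedule: cells plated overnight, dye loaded 0.5 h 37 °C, 0.5 h room temperature. Detection: Fluo-4 NW calcium-flux fluorescence, kinetic read. Read-out basis: peak-minus-minimum fluorescence over baseline, converted to B scores. Control set: positive and negative control wells on each plate.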
MrgX1 antag – blocks BAM8-22 activation of human MrgX1 receptor. hit rate 1.3% among 310,000. MRGX1-HEK293 calcium flux, Fluo-4, BAM8-22 antagonism; active compounds read low. B-score at 10 µM. AID 588676. Q96LB2;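 active means calcium-response B-score plate-corrected more than 3 library SD below zero, starting fluorescence within 5 deviations, no agonist response on first addition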;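 further: peak minus trough fluorescence over baseline after final BAM8-22 challenge near maximal dose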
RGS4 inh valid – RGS4 inhibitor validation; shares compounds with RGS4 inh; HEK293 M3R/RGS4, carbachol calcium Fluo-4 fluorescence; carbachol added at its EC20; 0 = buffer wells, 100 = carbachol control; calcium response, % at 10 µM; hit rate 65% among 1,700;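 active means duplicate-averaged calcium response above the buffer-only control mean plus 5 SD of those controls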;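 further: integrated fluorescence ratio F max minus min over baseline F0; higher response in RGS4-induced cells means RGS4 inhibition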
RGS4 uninduced – counter-screen for RGS4 inhibitors: effect in non-induced cells; shares compounds with RGS4 inh; activity (percent), % at 10 µM; HEK293 M3R non-induced, carbachol calcium Fluo-4; submaximal (EC20) carbachol stimulus; buffer wells 0%, carbachol control wells 100%; hit rate 20% among 1,900; AID 493000; call rule not given here;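 further: RGS4 induction absent so cells express M3R without RGS4; higher means more calcium signal and flags a non-specific hit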
RGS4 inh ctr2 – second counter-screen for RGS4 inhibitors: non-induced cells without carbachol; shares compounds with RGS4 inh; HEK293 M3R/RGS4 non-induced, Fluo-4 calcium, no carbachol; normalised: buffer wells 0%, carbachol wells 100%; calcium response (agonist-mode artifact), % at 10 µM; hit rate 22% among 1,900; AID 493001;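 active means duplicate-averaged calcium rise in uninduced cells above buffer wells' mean plus 5 SD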
An asterisk follows results filed as active; i = inactive; · = no result shown.

SMILES | RGS4 inh | MrgX1 allo act | RGS4 act | MrgX1 ag | MrgX1 antag | RGS4 inh valid | RGS4 uninduced | RGS4 inh ctr2
CCOc1ccc(C(=O)Nc2nnc(NC(=S)Nc3ccccc3)s2)cc1 | 4.87* | i | i | i | i | 10.0%* | i | i
CC1=NN(c2ccc(C)c(C)c2)C(=O)C1C(c1cccc(O)c1)C1C(=O)N(c2ccc(C)c(C)c2)N=C1C (stereo unspecified) | 15.4* | i | i | i | i | 13.5%* | i | i
COc1ccc(-c2csc(Nc3ccc(S(=O)(=O)Nc4cc(C)on4)cc3)n2)cc1 | 14.5* | i | i | i | i | 30.5%* | 36.5%* | i
C/C(Cn1nnc([N+](=O)[O-])n1)=N\NC(=O)c1ccc(O)cc1 | i | i | i | i | i | · | · | ·
COc1cc(/C=N/NC(=S)Nc2cccc(Cl)c2C)ccc1OCC(=O)N1CC(C)OC(C)C1 (stereo unspecified) | 12.9* | i | i | i | i | i | i | i
CCn1c2ccccc2c2cc(/C=N/NC(=O)c3ccc(O)cc3)ccc21 | i | i | i | i | -6.27* | · | i | i
Cc1cc(/C=C2\C(=N)N3N=C(CC(=O)N4CCOCC4)SC3=NC2=O)c(C)n1Cc1ccccc1 | i | i | i | i | i | · | · | ·
CC(=O)CCc1oc2ccc(NC(C)=O)cc2c1-c1ccc(C)o1 | 5.31* | i | i | i | i | i | i | i
COc1ccc(Cn2c3ccc(OC)cc3c3nc4ccccc4nc32)cc1 | i | i | i | i | i | · | · | ·
O=C(Nc1nnc(-c2ccc3c(c2)OCCO3)o1)C1CCCCC1 | 8.41* | i | i | i | i | 7.0%* | i | i
COc1ccc(C2CC(c3ccccc3)=NN2c2ccc(S(N)(=O)=O)cc2)cc1OC (stereo unspecified) | 8.46* | i | i | i | i | 53.0%* | 66.0%* | i
COc1ccc(-c2ccc3oc(-c4ccc(OC)cc4)c(C#CCO)c3c2)cc1 | i | i | i | i | i | · | · | ·
O=C(O)c1cc2c(N3CCC(Cc4ccccc4)CC3)ncnc2s1 | 16.6* | i | i | i | i | 57.5%* | 50.5%* | i
CC1(C)CC(=O)C(=Cc2cn(-c3ccccc3)nc2-c2ccccc2)C(=O)C1 | i | i | i | i | i | i | i | i
COc1ccc(OC)c(NC(=O)C(=O)NCc2ccncc2)c1 | 4.81* | i | i | i | i | 10.5%* | i | i
Nc1ccc(C23CC4CC(CC(C4)C2)C3)cc1 | 7.94* | i | i | i | i | 13.0%* | i | i
CC1(C)CC(=O)C(C(C2=C(O)CC(C)(C)CC2=O)c2cccs2)C(=O)C1 (stereo unspecified) | 5.71* | i | i | i | i | 24.5%* | 58.5%* | i
CCCC[N+](C)(C)CCC(=O)NC(C)(C)CS(=O)(=O)[O-] | i | i | i | i | i | · | · | ·
Cn1cc(/C=N/n2cnc3sc4c(c3c2=O)CCCC4)c2ccccc21 | i | i | i | i | i | · | · | ·
COc1ccc(-c2c(-c3ccc(OCC(=O)NN)cc3O)n[nH]c2C(F)(F)F)cc1 | 12.3* | i | i | i | i | 27.5%* | 29.0%* | i
C/C(N)=C(/C#N)C(=O)COC(=O)c1cc(-c2ccc(Br)cc2)nc2ccccc12 | i | i | i | i | i | · | · | ·
COCCCNC(=S)N(CCCO)Cc1cc2cc3c(cc2[nH]c1=O)OCO3 | i | i | i | i | i | · | i | i
COC(=O)c1cc(Br)c(=O)n(CCC2=CCCCC2)c1 | i | i | i | i | i | · | · | ·
Cc1cc(C)c2c(=O)[nH]c(SCc3ccccc3)nc2n1 | i | i | i | i | i | · | · | ·
Cc1cc(C)c(C)c(OCC(=O)N2CCCCCC2)c1 | i | i | i | i | i | · | · | ·
SMILES | RGS4 inh | MrgX1 allo act | RGS4 act | MrgX1 ag | MrgX1 antag | RGS4 inh valid | RGS4 uninduced | RGS4 inh ctr2
O=C(O)C(c1ccccc1)N1C(=O)/C(=C/c2cccs2)SC1=S (stereo unspecified) | i | i | i | i | i | · | · | ·
CC(=O)COc1cc(C)cc2oc(=O)cc(-c3ccccc3)c12 | i | i | i | i | i | · | · | ·
CC1CCCCC1NC(=O)c1cccc(S(=O)(=O)N2CCN(C)CC2)c1 (stereo unspecified) | i | i | i | i | i | · | · | ·
COCCCNC(=S)N(CCCO)Cc1cc2cc3c(cc2[nH]c1=O)OCCO3 | i | i | i | i | i | · | i | i
Cc1ccc(C(=O)NCCCNC(=O)Cc2ccccc2)cn1 | i | i | i | i | i | · | · | ·
Cc1ccccc1CC1(CO)CCCN(C(=O)c2ccccc2N(C)C)C1 (stereo unspecified) | i | i | i | i | i | · | · | ·
Cn1c2ccc(F)cc2c2nnc(SCCN3CCCCC3)nc21 | i | · | i | · | · | · | · | ·
COc1ccc(/C(O)=C2/C(=O)C(=O)N(c3ncccn3)C2c2ccc(F)cc2)cc1 (stereo unspecified) | i | i | i | i | i | · | · | ·
C/C(=N\N=C(/N)SC1CC(=O)N(c2ccc(Cl)cc2)C1=O)c1cccs1 (stereo unspecified) | 8.72* | i | i | i | i | 5.0%* | 40.0%* | i
CC1(C)CC(=O)C(C2C3=C(CC(C)(C)CC3=O)Oc3ccccc32)C(=O)C1 (stereo unspecified) | i | i | i | i | i | · | · | ·
CC(C)C1NC(C(=O)O)Cc2c1[nH]c1ccccc21 (stereo unspecified) | i | i | i | i | i | · | · | ·
COc1ccc2c(c1)CCc1sc(NC(=O)c3ccco3)nc1-2 | 6.6* | i | i | i | i | 26.5%* | 31.5%* | i
N/C(=N\OC(=O)c1cccc(F)c1)c1cccc([N+](=O)[O-])c1 | i | i | i | i | i | · | · | ·
